Results reported in ChEMBL document CHEMBL4196081, “Synthesis and antimycobacterial activity of 1-(β-d-Ribofuranosyl)-4-coumarinyloxymethyl- / -coumarinyl-1,2,3-triazole” (Eur J Med Chem, 2018).
≈ marks a conversion by molar mass, not a printed value.

Legend:
[1] = Cytotoxicity against human THP1 cells assessed as cell viability at 9.36 ug/ml after 48 hrs by MTT assay relative to control; type: cell-based; conditions: THP-1 cells, read-out: Activity
In short: (§1)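 THP-1 cells (human monocytic line) seeded at 10^4 per well and adhered with phorbol myristate acetate (20 ng/mL). Then given fresh RPMI with 10% foetal calf serum and 2 mM L-glutamine, plus compound by serial double dilution (4.68–150 µg/mL), with DMSO and no-DMSO controls. Incubated 24 or 48 h at 37 °C, 5% CO2. MTT added for 4 h, formazan dissolved in DMSO, A540 read, percentage survival calculated.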

[2] = system: Mycobacterium tuberculosis; test: Potency index, ratio of streptomycin MIC to compound MIC for antimycobacterial activity against MDR Mycobacterium tuberculosis isolate 591; type: functional
[3] = Cytotoxicity against human THP1 cells assessed as cell viability at 4.68 ug/ml after 48 hrs by MTT assay relative to control; type: cell-based; conditions: THP-1 cells, read-out: Activity; in short: as §1
[4] = system: THP-1; test: Cytotoxicity against human THP1 cells assessed as growth inhibition after 24 to 48 hrs by MTT assay; type: cell-based; in short: as §1
[5] = system: Mycobacterium tuberculosis; test: Ratio of MBC to MIC for Mycobacterium tuberculosis H37Rv; type: functional
[6] = Cytotoxicity against human THP1 cells assessed as cell viability at 18.72 ug/ml after 24 hrs by MTT assay relative to control; type: cell-based; conditions: THP-1 cells, read-out: Activity; in short: as §1
[7] = Cytotoxicity against human THP1 cells assessed as cell viability at 37.48 ug/ml after 24 hrs by MTT assay relative to control; type: cell-based; conditions: THP-1 cells, read-out: Activity; in short: as §1
[8] = system: Mycobacterium tuberculosis; test: Potency index, ratio of isoniazid MIC to compound MIC for antimycobacterial activity against MDR Mycobacterium tuberculosis isolate 591; type: functional
[9] = Cytotoxicity against human THP1 cells assessed as cell viability at 150 ug/ml after 24 hrs by MTT assay relative to control; type: cell-based; conditions: THP-1 cells, read-out: Activity; in short: as §1
[10] = Selectivity index, ratio of IC50 for cytotoxicity against human THP1 cells to MIC for Mycobacterium tuberculosis H37Rv; type: toxicity, cell-based; conditions: THP-1 cells, read-out: Selectivity Index
In short: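 THP-1 cells, 10^4/well, adhered with PMA 20 ng/mL, in RPMI with 10 % FCS and 2 mM L-glutamine; exposed to 4.68–150 µg/mL for 24 and 48 h at 37 °C, 5 % CO2; MTT 4 h, formazan in DMSO, A540. Index = THP-1 IC50 divided by H37Rv MABA MIC.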

[11] = Cytotoxicity against human THP1 cells assessed as cell viability at 18.72 ug/ml after 48 hrs by MTT assay relative to control; type: cell-based; conditions: THP-1 cells, read-out: Activity; in short: as §1
[12] = Cytotoxicity against human THP1 cells assessed as cell viability at 37.48 ug/ml after 48 hrs by MTT assay relative to control; type: cell-based; conditions: THP-1 cells, read-out: Activity; in short: as §1
[13] = system: Mycobacterium tuberculosis; test: Potency index, ratio of rifampicin MIC to compound MIC for antimycobacterial activity against MDR Mycobacterium tuberculosis isolate 591; type: functional
[14] = Cytotoxicity against human THP1 cells assessed as cell viability at 9.36 ug/ml after 24 hrs by MTT assay relative to control; type: cell-based; conditions: THP-1 cells, read-out: Activity; in short: as §1
[15] = system: Mycobacterium tuberculosis; test: Bactericidal activity against Mycobacterium tuberculosis H37Rv after 4 weeks by MABA; type: functional; conditions: 672 h
[16] = Cytotoxicity against human THP1 cells assessed as cell viability at 75 ug/ml after 48 hrs by MTT assay relative to control; type: cell-based; conditions: THP-1 cells, read-out: Activity; in short: as §1
[17] = Cytotoxicity against human THP1 cells assessed as cell viability at 150 ug/ml after 48 hrs by MTT assay relative to control; type: cell-based; conditions: THP-1 cells, read-out: Activity; in short: as §1
[18] = Cytotoxicity against human THP1 cells assessed as cell viability at 4.68 ug/ml after 24 hrs by MTT assay relative to control; type: cell-based; conditions: THP-1 cells, read-out: Activity; in short: as §1
[19] = Cytotoxicity against human THP1 cells assessed as cell viability at 75 ug/ml after 24 hrs by MTT assay relative to control; type: cell-based; conditions: THP-1 cells, read-out: Activity; in short: as §1
[20] = system: Mycobacterium tuberculosis; test: Antimycobacterial activity against MDR Mycobacterium tuberculosis isolate 591 after 15 days by MABA; type: functional; conditions: isolate 591, 360 h
In short: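 MABA in 7H9 medium on MDR clinical isolate 591: filtered single-cell suspension, 1 × 10^6 cells per well with drug dilutions, aerobic 37 °C; 0.02 % resazurin added on day 15, overnight 37 °C. MIC = lowest concentration preventing blue-to-pink change. Triplicate; medium+inoculum and medium-only controls.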

[21] = system: Mycobacterium tuberculosis; test: Potency index, ratio of ethambutol MIC to compound MIC for antimycobacterial activity against MDR Mycobacterium tuberculosis isolate 591; type: functional
[22] = system: Mycobacterium tuberculosis; test: Antimycobacterial activity against Mycobacterium tuberculosis H37Rv after 10 days by MABA; type: functional; conditions: 240 h
In short: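 MABA in 7H9 medium: log-phase culture passed through 8 µm filter, density set by OD600 and McFarland standards, 1 × 10^6 cells per well with drug dilutions; aerobic incubation 37 °C 10 days, then 0.02 % resazurin, overnight 37 °C. MIC = lowest concentration preventing blue-to-pink change. Triplicate; medium+inoculum and medium-only controls.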

Row | SMILES | viability at 48 h, 9.36 ug/ml [1] [%] | viability at 48 h, 4.68 ug/ml [3] [%] | IC50 [4] [µM] | Ratio [5] | viability at 24 h, 18.72 ug/ml [6] [%] | viability at 24 h, 37.48 ug/ml [7] [%] | viability at 24 h, 150 ug/ml [9] [%] | selectivity ratio [10] | viability at 48 h, 18.72 ug/ml [11] [%] | viability at 48 h, 37.48 ug/ml [12] [%] | viability at 24 h, 9.36 ug/ml [14] [%] | MBC [15] [µM] | viability at 48 h, 75 ug/ml [16] [%] | viability at 48 h, 150 ug/ml [17] [%] | viability at 24 h, 4.68 ug/ml [18] [%] | viability at 24 h, 75 ug/ml [19] [%] | MIC [20] [µM] | MIC [22] [µM] | other results
1 | O=c1cc(-c2ccccc2)c2ccc(OCc3cn([C@@H]4O[C@H](CO)[C@@H](O)[C@H]4O)nn3)cc2o1 | 93 | 95 | > 332 | 4 | 100 | 94 | 79 | 75.4 | 84 | 78 | 100 | 17.7 (≈ 7.99 µg/mL) | 70 | 62 | 100 | 88 | 8.9 (≈ 4.02 µg/mL) | 4.4 (≈ 1.99 µg/mL) | Ratio [2]: 7 - 420; Ratio [8]: 7 - 420; Ratio [13]: 7 - 420; Ratio [21]: 7 - 420
2 | CO[C@H]1/C=C/O[C@@]2(C)Oc3c(C)c(O)c4c(O)c(c(/C=N/N5CCN(C)CC5)c(O)c4c3C2=O)NC(=O)/C(C)=C\C=C\[C@H](C)[C@H](O)[C@@H](C)[C@@H](O)[C@@H](C)[C@H](OC(C)=O)[C@@H]1C [RIFAMPIN] | – | – | – | – | – | – | – | – | – | – | – | – | – | – | – | – | 152 (≈ 125 µg/mL) | 0.02 (≈ 0.0165 µg/mL) | –
3 | Cc1cc(=O)oc2cc(OCc3cn([C@@H]4O[C@H](COC(=O)c5ccccc5)[C@@H](OC(=O)c5ccccc5)[C@H]4OC(=O)c4ccccc4)nn3)c(Cl)cc12 | – | – | – | 2 | – | – | – | – | – | – | – | 27.2 (≈ 20 µg/mL) | – | – | – | – | 20.4 (≈ 15 µg/mL) | 13.5 (≈ 9.94 µg/mL) | –
4 | O=c1cc(-c2ccccc2)c2ccc(-c3cn([C@@H]4O[C@H](CO)[C@@H](O)[C@H]4O)nn3)cc2o1 | 94 | 96 | > 355 | 2 | 84 | 70 | 65 | 25 | 83 | 70 | 94 | 28.5 (≈ 12 µg/mL) | 63 | 62 | 100 | 68 | 18.9 (≈ 7.96 µg/mL) | 14.2 (≈ 5.98 µg/mL) | –
5 | O=C(OC[C@H]1O[C@@H](n2cc(-c3ccc4ccc(=O)oc4c3)nn2)[C@H](OC(=O)c2ccccc2)[C@@H]1OC(=O)c1ccccc1)c1ccccc1 | – | – | – | 2 | – | – | – | – | – | – | – | 30.4 (≈ 20 µg/mL) | – | – | – | – | 30.4 (≈ 20 µg/mL) | 15.2 (≈ 10 µg/mL) | –
6 | O=c1ccc2ccc(OCc3cn([C@@H]4O[C@H](CO)[C@@H](O)[C@H]4O)nn3)cc2o1 | 86 | 89 | > 400 | 2.5 | 89 | 86 | 60 | 37.7 | 84 | 63 | 91 | 26.6 (≈ 9.98 µg/mL) | 59 | 55 | 100 | 68 | 15.9 (≈ 5.97 µg/mL) | 10.6 (≈ 3.98 µg/mL) | –
7 | Cc1cc(=O)oc2cc(-c3cn([C@@H]4O[C@H](COC(=O)c5ccccc5)[C@@H](OC(=O)c5ccccc5)[C@H]4OC(=O)c4ccccc4)nn3)c(Cl)cc12 | – | – | – | 1.8 | – | – | – | – | – | – | – | 25.5 (≈ 18 µg/mL) | – | – | – | – | 14.2 (≈ 10 µg/mL) | 14.2 (≈ 10 µg/mL) | –
8 | O=c1ccc2ccc(-c3cn([C@@H]4O[C@H](CO)[C@@H](O)[C@H]4O)nn3)cc2o1 | – | – | – | 1.6 | – | – | – | – | – | – | – | 46.3 (≈ 16 µg/mL) | – | – | – | – | 28.9 (≈ 9.98 µg/mL) | 28.9 (≈ 9.98 µg/mL) | –
9 | O=C(OC[C@H]1O[C@@H](n2cc(COc3ccc4ccc(=O)oc4c3)nn2)[C@H](OC(=O)c2ccccc2)[C@@H]1OC(=O)c1ccccc1)c1ccccc1 | – | – | – | 2.25 | – | – | – | – | – | – | – | 26.2 (≈ 18 µg/mL) | – | – | – | – | 14.5 (≈ 9.97 µg/mL) | 11.6 (≈ 7.98 µg/mL) | –
